The results in this text go back to ChEMBL document CHEMBL3232758, “Synthesis and evaluation of carbon-linked analogs of dual orexin receptor antagonist filorexant” (Bioorg Med Chem Lett, 2014).

Converted amounts (≈) assume the structure as drawn. The source made the active and inactive calls. No cut-off for these calls is given here. A value given as a limit tells only on which side of the number the result lay.

Data set [1] has as its target T1, Orexin/Hypocretin receptor type 1 (Homo sapiens, UniProt O43613).
T1 sequence (O43613 whole entry): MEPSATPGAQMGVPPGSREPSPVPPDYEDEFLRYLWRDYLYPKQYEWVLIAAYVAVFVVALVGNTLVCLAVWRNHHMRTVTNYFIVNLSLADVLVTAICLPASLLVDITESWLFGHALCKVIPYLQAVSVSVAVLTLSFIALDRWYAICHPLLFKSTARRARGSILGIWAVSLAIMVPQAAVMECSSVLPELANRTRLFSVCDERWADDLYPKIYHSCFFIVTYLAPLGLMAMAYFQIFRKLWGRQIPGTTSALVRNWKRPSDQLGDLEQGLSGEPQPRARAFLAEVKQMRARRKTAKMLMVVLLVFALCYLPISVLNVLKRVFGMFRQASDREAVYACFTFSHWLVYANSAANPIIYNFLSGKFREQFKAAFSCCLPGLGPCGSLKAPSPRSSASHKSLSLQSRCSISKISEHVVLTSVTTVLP
Put plainly: Binding affinity to human OX1 receptor in cell membrane by in vitro radioligand binding assay. Format: cell membranes. The procedure, abridged: (§1)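 Radioligand binding to membranes from human cells overexpressing OX1R or OX2R; affinity expressed as Ki.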

The target in data set [2] is T2, Orexin receptor type 2 (Homo sapiens, UniProt O43614).
T2 sequence (O43614 whole entry): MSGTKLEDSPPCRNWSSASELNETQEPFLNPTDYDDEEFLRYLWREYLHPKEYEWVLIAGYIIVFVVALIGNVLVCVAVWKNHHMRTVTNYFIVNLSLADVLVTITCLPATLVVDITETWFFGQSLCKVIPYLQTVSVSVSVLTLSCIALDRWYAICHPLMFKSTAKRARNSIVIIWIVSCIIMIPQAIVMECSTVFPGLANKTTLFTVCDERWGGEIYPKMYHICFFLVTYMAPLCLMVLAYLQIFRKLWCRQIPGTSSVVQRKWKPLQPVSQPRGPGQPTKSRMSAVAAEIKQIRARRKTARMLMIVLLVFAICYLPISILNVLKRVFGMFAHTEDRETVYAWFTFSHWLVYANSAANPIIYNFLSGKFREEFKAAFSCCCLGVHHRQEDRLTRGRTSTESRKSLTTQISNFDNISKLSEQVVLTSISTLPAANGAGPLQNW
Description: Binding affinity to human OX2 receptor in cell membrane by in vitro radioligand binding assay. Format: cell membranes. Put shortly:
as §1

A short description of data set [3]: Lipophilicity, log D of the compound at pH 7 by HPLC analysis. Format: physicochemical. Conditions: buffer. The procedure, abridged: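 High-throughput HPLC logD at pH 7 using a reversed-phase C18 column, with phosphate-buffered saline pH 7 and acetonitrile as mobile phases. The system is calibrated with standards of published shake-flask logD, and logD is read from a linear regression of retention time against logD.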

In data set [4] the target is T1, Orexin/Hypocretin receptor type 1. Description: Antagonist activity at human OX1 receptor assessed as Ca2+ flux by FLIPR assay. In kind it is functional.
For data set [5], the target named is T2, Orexin receptor type 2. Put plainly: Antagonist activity at human OX2 receptor assessed as Ca2+ flux by FLIPR assay. Format: functional.
For data set [6], the target named is Cytochrome P450 2D6 (Homo sapiens, UniProt P10635). Put plainly: Inhibition of CYP2D6 (unknown origin). Format: ADME.
In data set [7] the test system is Mus musculus. Description: Sleep promoting activity in wild type mouse sleep EEG model assessed as increase in delta sleep at 100 mg/kg, po administered during dark or active phase 4 hrs prior to lights on measured during first 30 mins after drug administration. Format: functional, organism-based. Set-up: dose 100 mg/kg. Put shortly: (§2)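 Mice carried surgically implanted radiotelemetry transmitters recording EEG and EMG to score vigilance state; wildtype n = 5, OX2R knockout n = 6. Oral 100 mg/kg or vehicle (20% Vit. E TPGS) in a balanced cross-over, dosed in the dark (active) phase 4 h before lights on. Mean time per state was taken in 30 min intervals and compared by a linear mixed-effects repeated-measures t-test.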

Data set [8] can be described thus: Half life in iv dosed dog. Format: ADME, organism-based, Canis lupus familiaris. As to conditions: in vivo.
A short description of data set [9]: Plasma concentration in mouse at 100 mg/kg, po. In kind it is ADME, organism-based. Set-up: dose 100 mg/kg, route oral.
Data set [10] in a line: Plasma protein binding in dog. As to conditions: read-out: PPB (converted). Format: ADME, cell-free, Canis lupus familiaris.
Data set [11] concerns the target Voltage-gated inwardly rectifying potassium channel KCNH2 (Homo sapiens, UniProt Q12809). Description: Inhibition of human ERG.
The test system of data set [12] is Mus musculus. Description: Sleep promoting activity in wild type mouse sleep EEG model assessed as increase in REM sleep at 100 mg/kg, po administered during dark or active phase 4 hrs prior to lights on measured during first 30 mins after drug administration. Format: functional, organism-based. On the set-up: dose 100 mg/kg. Put shortly:
as §2

Data set [13] is described as follows: Solubility of the compound at pH 7 by HPLC analysis. As to conditions: buffer. In kind it is physicochemical.
Data set [14] concerns the target Cytochrome P450 2C9 (Homo sapiens, UniProt P11712). Put plainly: Inhibition of CYP2C9 (unknown origin). In kind it is ADME.
For data set [15], the system named is Mus musculus. Description: Sleep promoting activity in wild type mouse sleep EEG model assessed as reduction of active wake at 100 mg/kg, po administered during dark or active phase 4 hrs prior to lights on measured for 2 hrs following drug administration. Format: functional, organism-based. Set-up: dose 100 mg/kg. The procedure, abridged: as §2
Data set [16] has as its system Mus musculus. Description: Sleep promoting activity in wild type mouse sleep EEG model assessed as increase in delta sleep at 100 mg/kg, po administered during dark or active phase 4 hrs prior to lights on measured for 2 hrs following drug administration. In kind it is functional, organism-based. On the set-up: dose 100 mg/kg. Put shortly:
as §2

Data set [17] concerns the target T3, Cytochrome P450 3A4 (Homo sapiens, UniProt P08684). Description: Inhibition of CYP3A4 (unknown origin). In kind it is ADME.
Data set [18] concerns Mus musculus. Description: Sleep promoting activity in OX2 receptor knockout mouse at 100 mg/kg, po administered during dark or active phase 4 hrs prior to lights on. Set-up: dose 100 mg/kg. In kind it is functional, organism-based. Put shortly: as §2
Data set [19] concerns the target CYP3A4 (Homo sapiens, UniProt P08684). Description: Time-dependent inhibition of CYP3A4 (unknown origin) assessed as IC50 shift ratio. Format: ADME. As to conditions: read-out: Ratio IC50.
Data set [20] concerns Mus musculus. Put plainly: Sleep promoting activity in wild type mouse sleep EEG model assessed as duration of sleep at 100 mg/kg, po administered during dark or active phase 4 hrs prior to lights on. In kind it is functional. The procedure, abridged: as §2
A short description of data set [21]: Plasma protein binding in human. In kind it is ADME, cell-free. Conditions: read-out: PPB (converted).
Data set [22] has as its system Mus musculus. Description: Sleep promoting activity in wild type mouse sleep EEG model assessed as reduction of active wake at 100 mg/kg, po administered during dark or active phase 4 hrs prior to lights on measured during first 30 mins after drug administration. Format: functional, organism-based. On the set-up: dose 100 mg/kg. Put shortly:
as §2

A short description of data set [23]: Clearance in iv dosed dog. In kind it is ADME, organism-based, Canis lupus familiaris. Conditions: in vivo.
The target of data set [24] is T3, Cytochrome P450 3A4. Put plainly: Time-dependent inhibition of CYP3A4 (unknown origin). Format: ADME. Conditions: TDE = time-dependent effect.
The subject of data set [25] is Mus musculus. Description: Sleep promoting activity in wild type mouse sleep EEG model assessed as increase in REM sleep at 100 mg/kg, po administered during dark or active phase 4 hrs prior to lights on measured for 2 hrs following drug administration. Set-up: dose 100 mg/kg. Format: functional, organism-based. Put shortly:
as §2

T3 sequence (P08684 whole entry): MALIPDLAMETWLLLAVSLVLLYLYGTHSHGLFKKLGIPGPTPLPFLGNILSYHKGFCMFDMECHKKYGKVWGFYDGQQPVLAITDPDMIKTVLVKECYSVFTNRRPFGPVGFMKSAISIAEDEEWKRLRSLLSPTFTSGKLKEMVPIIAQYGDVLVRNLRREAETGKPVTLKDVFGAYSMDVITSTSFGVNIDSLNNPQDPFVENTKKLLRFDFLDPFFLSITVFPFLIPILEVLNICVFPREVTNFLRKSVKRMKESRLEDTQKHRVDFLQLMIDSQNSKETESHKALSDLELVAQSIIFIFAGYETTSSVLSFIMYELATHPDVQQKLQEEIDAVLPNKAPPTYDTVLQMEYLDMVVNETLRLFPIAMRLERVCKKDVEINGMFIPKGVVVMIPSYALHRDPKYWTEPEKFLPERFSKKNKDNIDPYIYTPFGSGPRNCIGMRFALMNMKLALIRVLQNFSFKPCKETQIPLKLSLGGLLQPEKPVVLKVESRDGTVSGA
Cytochrome P450 2C9, sequence (P11712 whole entry): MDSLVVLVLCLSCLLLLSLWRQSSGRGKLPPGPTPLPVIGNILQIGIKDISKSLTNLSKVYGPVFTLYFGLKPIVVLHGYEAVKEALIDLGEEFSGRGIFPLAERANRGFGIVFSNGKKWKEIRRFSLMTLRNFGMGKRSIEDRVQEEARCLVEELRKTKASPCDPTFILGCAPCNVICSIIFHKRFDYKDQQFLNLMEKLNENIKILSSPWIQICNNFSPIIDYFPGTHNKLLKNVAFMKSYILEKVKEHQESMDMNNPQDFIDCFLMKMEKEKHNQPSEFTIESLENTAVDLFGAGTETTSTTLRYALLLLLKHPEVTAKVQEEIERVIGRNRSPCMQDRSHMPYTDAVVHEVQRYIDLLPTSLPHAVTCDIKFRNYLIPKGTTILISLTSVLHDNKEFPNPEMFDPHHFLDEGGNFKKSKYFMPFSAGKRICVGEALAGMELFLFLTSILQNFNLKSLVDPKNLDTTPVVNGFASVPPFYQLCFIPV
Voltage-gated inwardly rectifying potassium channel KCNH2, sequence (Q12809 whole entry): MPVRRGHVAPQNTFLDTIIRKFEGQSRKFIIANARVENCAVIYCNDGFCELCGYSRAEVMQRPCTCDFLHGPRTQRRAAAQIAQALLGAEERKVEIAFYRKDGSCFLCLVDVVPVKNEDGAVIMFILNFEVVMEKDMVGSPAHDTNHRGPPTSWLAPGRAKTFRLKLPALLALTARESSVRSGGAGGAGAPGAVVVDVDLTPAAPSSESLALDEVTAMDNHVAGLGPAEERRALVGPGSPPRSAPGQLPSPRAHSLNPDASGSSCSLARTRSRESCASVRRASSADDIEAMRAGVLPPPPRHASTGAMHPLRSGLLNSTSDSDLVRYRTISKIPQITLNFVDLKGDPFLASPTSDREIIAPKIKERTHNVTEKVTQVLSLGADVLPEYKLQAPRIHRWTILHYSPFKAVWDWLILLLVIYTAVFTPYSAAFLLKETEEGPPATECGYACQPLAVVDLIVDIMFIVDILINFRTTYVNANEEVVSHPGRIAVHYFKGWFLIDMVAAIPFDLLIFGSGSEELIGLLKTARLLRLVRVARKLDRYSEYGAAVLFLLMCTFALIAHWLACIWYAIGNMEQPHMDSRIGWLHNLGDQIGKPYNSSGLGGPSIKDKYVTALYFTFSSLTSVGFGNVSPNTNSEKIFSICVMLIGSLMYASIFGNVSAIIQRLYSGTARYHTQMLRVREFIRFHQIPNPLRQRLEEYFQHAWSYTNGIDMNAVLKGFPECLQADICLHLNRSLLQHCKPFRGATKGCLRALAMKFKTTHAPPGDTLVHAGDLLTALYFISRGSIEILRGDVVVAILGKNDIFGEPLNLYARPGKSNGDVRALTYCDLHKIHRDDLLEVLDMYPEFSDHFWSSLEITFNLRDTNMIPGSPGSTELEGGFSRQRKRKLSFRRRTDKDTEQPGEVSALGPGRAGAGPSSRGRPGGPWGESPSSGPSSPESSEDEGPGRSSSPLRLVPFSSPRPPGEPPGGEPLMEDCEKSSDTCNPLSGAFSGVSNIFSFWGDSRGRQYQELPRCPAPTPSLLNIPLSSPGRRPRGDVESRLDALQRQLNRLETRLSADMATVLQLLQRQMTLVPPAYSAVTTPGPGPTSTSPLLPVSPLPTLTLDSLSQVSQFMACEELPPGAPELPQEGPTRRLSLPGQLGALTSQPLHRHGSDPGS
CYP3A4, sequence (P08684 whole entry): as the sequence (P08684 whole entry) above
Cytochrome P450 2D6, sequence (P10635 whole entry): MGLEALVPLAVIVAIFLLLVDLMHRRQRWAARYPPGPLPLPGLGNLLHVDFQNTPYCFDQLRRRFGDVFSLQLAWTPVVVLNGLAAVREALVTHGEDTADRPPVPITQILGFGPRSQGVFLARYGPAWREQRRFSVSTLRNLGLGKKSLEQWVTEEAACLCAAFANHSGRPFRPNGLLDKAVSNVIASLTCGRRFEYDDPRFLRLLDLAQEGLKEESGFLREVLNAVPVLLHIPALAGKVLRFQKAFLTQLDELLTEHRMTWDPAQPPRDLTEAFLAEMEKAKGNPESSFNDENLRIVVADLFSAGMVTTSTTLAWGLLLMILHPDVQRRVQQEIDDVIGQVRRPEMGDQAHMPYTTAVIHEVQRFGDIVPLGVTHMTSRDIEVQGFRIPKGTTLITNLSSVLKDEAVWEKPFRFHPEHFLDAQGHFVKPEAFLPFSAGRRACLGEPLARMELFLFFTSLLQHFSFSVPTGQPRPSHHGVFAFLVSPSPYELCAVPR

As to `Cc1ccc(-n2nccn2)c(C(=O)N2C[C@H](C#Cc3cc(CO)ccn3)CC[C@H]2C)c1`, the Ki came to 76 nM in [1] and 42 nM in data set [2].

Regarding `Cc1ccc(-n2nccn2)c(C(=O)N2C[C@H](C#Cc3cccc(CO)n3)CC[C@H]2C)c1`, the logD in [3] was 2.1. Further, the results for the Ki in [1] and in data set [2] were 18 nM and 5.6 nM, respectively. The values for the IC50 in data set [4] and in data set [5] were 59 nM and 26 nM, respectively.

With `Cc1ccc(-n2nccn2)c(C(=O)N2C[C@H](CCc3ccc(F)cn3)CC[C@H]2C)c1`, the Ki came to 470 nM in data set [1] and 26 nM in data set [2]. In addition, the IC50 in data set [4] was 861 nM; in [5] it was 145 nM.

Regarding `Cc1ccc(-n2nccn2)c(C(=O)N2C[C@H](C#Cc3ccccn3)CC[C@H]2C)c1`, the Ki in data set [1] turned out to be 27 nM; in data set [2], 11 nM. For the same molecule, the half-maximal inhibitory concentration (IC50) in [4] was 100 nM; in [5], 42 nM.

Turning to `Cc1ccc(-n2nccn2)c(C(=O)N2C[C@H](C#Cc3ccncc3)CC[C@H]2C)c1`, the Ki in data set [1] is 26 nM; in data set [2], 7 nM.

Take `Cc1ccc(-n2nccn2)c(C(=O)N2C[C@H](C#Cc3cncc(CO)c3)CC[C@H]2C)c1`: the Ki in [1] stood at 108 nM; in data set [2], 32 nM.

`Cc1ccc(-n2nccn2)c(C(=O)N2C[C@H](C#Cc3ccnc(CO)c3)CC[C@H]2C)c1`: the figures for the Ki in [1] and in data set [2] were 75 nM and 25 nM, respectively. Besides, the figures for the IC50 in [4] and in [5] were 298 nM and 100 nM, respectively.

In the case of `Cc1ccc(-n2nccn2)c(C(=O)N2C[C@H](C#Cc3cccnc3)CC[C@H]2C)c1`, the results for the inhibition constant (Ki) in data set [1] and in [2] were 107 nM and 41 nM, respectively. Moreover, the 50% inhibitory concentration (IC50) in [4] amounted to 83 nM; in data set [5] it was 28 nM.

For `Cc1ccc(-n2nccn2)c(C(=O)N2C[C@H](C#Cc3cccnc3O)CC[C@H]2C)c1`, the Ki in [1] and in data set [2] was 24 nM throughout.

`Cc1ccc(-n2nccn2)c(C(=O)N2C[C@H](C#Cc3ccc(F)cn3)CC[C@H]2C)c1` registered a logD in data set [3] of 3.7. The figures for the INH in data set [6], in data set [11] and in data set [14] were over 50 µM, 23 µM and 32 µM, respectively. For the same molecule, the outcome in data set [7], in data set [12], in data set [15], in data set [16], in data set [22] and in [25] was Active. For the same molecule, in [8], the half-life was 2 h. In addition, in [9], the AUC is 60 µM·h. The values for the fraction unbound in data set [10] and in data set [21] were 0.039 and 0.009, respectively. The Ki in [1] and in data set [2] was 1.1 nM in each case. Moreover, in data set [13], the concentration in solution (solubility) was 124 µM (≈ 50 µg/mL). Moreover, the IC50 is over 50000 nM in [17], 31 nM in [4] and 24 nM in data set [5]. Besides, the result in [18] was inactive. In addition, in [19], the IC50 shift is over 6.4. The Time in data set [20] was 2 h. Besides, in [23], the clearance came to 1.6 mL/min/kg. Also, the “inhibition (INH)” value in data set [24] is given as “tde”.

With `Cc1ccc(-n2nccn2)c(C(=O)N2C[C@H](COc3ccc(F)cn3)CC[C@H]2C)c1`, the Ki was 1 nM in [1] and 0.2 nM in data set [2]. For the same molecule, the IC50 in [4] amounted to 16 nM; in [5], 15 nM.

Consider `Cc1ccc(-n2nccn2)c(C(=O)N2C[C@H](/C=C\c3ccc(F)cn3)CC[C@H]2C)c1`, for which the Ki in data set [1] amounted to 135 nM; in [2], 28 nM. The IC50 was 706 nM in data set [4] and 417 nM in [5].

On to `Cc1ccc(-n2nccn2)c(C(=O)N2C[C@H](/C=C/c3ccc(F)cn3)CC[C@H]2C)c1`, for which the Ki in data set [1] was found to be 17 nM; in data set [2], 3 nM. The figures for the IC50 in [4] and in data set [5] were 140 nM and 34 nM, respectively.

`Cc1ccc(-n2nccn2)c(C(=O)N2C[C@H](C#Cc3ccc(CO)nc3)CC[C@H]2C)c1`: the Ki in data set [1] amounted to 339 nM; in data set [2] it was 150 nM.

As for `Cc1ccc(-n2nccn2)c(C(=O)N2C[C@H](C#Cc3cccc(CO)c3)CC[C@H]2C)c1`, the Ki in data set [1] was determined as 0.56 nM; in data set [2] it was 0.53 nM. Besides, the results for the IC50 in [17], in data set [4] and in data set [5] were 4000 nM, 6.3 nM and 6.3 nM, respectively.

As for `Cc1ccc(-n2nccn2)c(C(=O)N2C[C@H](C#Cc3ccc(CO)cn3)CC[C@H]2C)c1`, the Ki was 211 nM in [1] and 130 nM in data set [2].

Regarding `Cc1ccc(-n2nccn2)c(C(=O)N2C[C@H](C#Cc3cnccc3O)CC[C@H]2C)c1`, the Ki in data set [1] is 866 nM; in data set [2] it was 7.5 nM. Also, the IC50 in data set [4] was found to be 3880 nM; in data set [5] it was 52 nM.
